Consider 5 compounds from ChEMBL document CHEMBL1123806, “Effects of derivatives of kahweol and cafestol on the activity of glutathione S-transferase in mice” (1987).

Assay [1] addresses T1, Glutathione S-transferase Mu 1 (Mus musculus) (UniProt P10649).
T1 sequence (whole entry): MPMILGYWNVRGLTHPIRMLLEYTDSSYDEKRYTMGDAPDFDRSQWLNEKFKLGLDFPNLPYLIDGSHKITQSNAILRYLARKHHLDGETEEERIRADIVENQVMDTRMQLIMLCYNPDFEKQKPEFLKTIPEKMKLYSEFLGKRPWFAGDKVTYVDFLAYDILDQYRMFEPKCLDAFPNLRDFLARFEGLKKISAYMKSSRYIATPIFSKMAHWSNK
Kind of assay: Ratio is the compound /control(Specific activity in lung). The class given is functional. In a few lines:
(§1)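 Mice (6-8 wk, groups of 4-5, semipurified diet) dosed po once daily for 3 days with 10 μmol in 0.2 mL cottonseed oil/10% ethanol. Vehicle-only controls. Killed 24 h after the last dose. Tissue homogenized in phosphate buffer pH 7.5, then spun at 100000g for 1 h to give cytosol. CDNB conjugation read at 340 nm, 30 °C, pH 6.5 phosphate, 5 mM GSH, 1 mM CDNB. Units µmol/min/mg protein, mean ± SD; ratio = treated/control.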

Assay [2] deals with T1, Glutathione S-transferase Mu 1 (Mus musculus). Kind of assay: Ratio is the compound /control(Specific activity in forestomach). The class given is functional, tissue-based. The conditions noted are these: Stomach. In a few lines:
as §1

For assay [3], the species on record is Mus musculus. Kind of assay: Tissue acid-soluble sulfhydryl levels of small bowel mucosa of ICR/Ha mice. The class given is functional. In a few lines: (§2)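 Same dosing: 10 μmol po daily for 3 days in cottonseed oil/10% ethanol, vehicle controls, tissues taken 24 h after the last dose. Homogenate (phosphate pH 7.5) used at once. Ellman method: equal volume 4% sulfosalicylic acid, then supernatant plus 9 volumes of 0.1 mM DTNB in 0.1 M phosphate pH 8.0. Read spectrophotometrically. Units µmol SH/g tissue, mean ± SD; ratio = treated/control.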

The nature of assay [4]: Tissue acid-soluble sulfhydryl levels of liver of ICR/Ha mice. The class given is functional, Mus musculus. In a few lines: as §2
The target of assay [5] is T1, Glutathione S-transferase Mu 1 (Mus musculus). As to the kind of experiment: Ratio is the compound /control(Specific activity in liver(GST)). The class given is functional, tissue-based. In a few lines:
as §1

The nature of assay [6]: Ratio is the compound /control(SH level in liver). The class given is functional, Mus musculus. In a few lines: as §2
The target of assay [7] is T1, Glutathione S-transferase Mu 1 (Mus musculus). Kind of assay: GST activity in the cytosols of the forestomach of ICR/Ha mice was determined by using 1-Chloro-2,4-dinitrobenzene as the substrate. The class given is functional, tissue-based. The conditions noted are these: Stomach. In a few lines:
as §1

For assay [8], the species on record is Mus musculus. As to the kind of experiment: GST activity in the cytosols of small bowel mucosa of ICR/Ha mice was determined by using 1-Chloro-2,4-di nitrobenzene as the substrate. The class given is functional. In a few lines:
as §1

The species entered for assay [9] is Mus musculus. Kind of assay: Ratio is the compound /control(SH in small bowel mucosa). The class given is functional. In a few lines:
as §2

Assay [10] concerns the target T1, Glutathione S-transferase Mu 1 (Mus musculus). Kind of assay: GST activity in the cytosols of the lung of ICR/Ha mice was determined by using 1-Chloro-2,4-dinitrobenzene as the substrate. The class given is functional. In a few lines:
as §1

Assay [11] has the same target. Kind of assay: GST activity in the cytosols of liver of ICR/Ha mice, using 1-Chloro-2,4-dinitrobenzene as substrate. The class given is functional, tissue-based. In a few lines: as §1
Assay [12] has the same target. Kind of assay: Ratio is the compound /control(Specific activity in small bowel mucosa(GST)). The class given is functional. In a few lines: as §1
The species entered for assay [13] is Mus musculus. As to the kind of experiment: Tissue acid-soluble sulfhydryl levels of small bowel mucosa of ICR/Ha mice. P < 0.005. The class given is functional. In a few lines: as §2
Assay [14] is filed under the species Mus musculus. Kind of assay: GST activity in the cytosols of small bowel mucosa of ICR/Ha mice was determined by using 1-Chloro-2,4-dinitrobenzene as the substrate. The class given is functional. In a few lines:
as §1

For assay [15], the species on record is Mus musculus. Kind of assay: Tissue acid-soluble sulfhydryl levels of liver of ICR/Ha mice. P<0.005. The class given is functional. In a few lines:
as §2

The species named for assay [16] is Mus musculus. As to the kind of experiment: GST activity in the cytosols of small bowel mucosa of ICR/Ha mice was determined by using 1-Chloro-2,4-dinitrobenzene as the substrate. The class given is functional. In a few lines: as §1
Assay [17] is described as follows: Tissue acid-soluble sulfhydryl levels of liver of ICR/Ha mice. The class given is functional, Mus musculus. In a few lines: as §2

The structures appear in SMILES notation.

For `C[C@@]12C=Cc3occc3C1CC[C@]13CCC(CCC12)C3` (some centres not stated), the Ratio in assay [1] turned out to be 1.2; in [2], 0.9; in [5], 2.1; in assay [6] it was 1.1; in the assay listed under Mus musculus [9], 1.2; in assay [12], 3.9. Also, the values for the SH level (in the assay filed under Mus musculus [3]; in [4]) were 7.8 µmol/g and 9.5 µM/g, respectively. For the same compound, the Specific activity (uM min-1 (mg of protein)-1) is 0.63 in assay [7], 0.36 in assay [10] and 3.06 in [11]. For the same compound, the Specific activity in the assay listed under Mus musculus [8] is 1.18 uM min-1 (mg of protein)-1.

As to `CC(=O)OC[C@@]1(O)C[C@@]23CCC4[C@H]5CCO[C@H]5CC[C@@]4(C)C2CCC1C3` (some centres not stated), the SH level was found to be 8.2 µM/g in the assay filed under Mus musculus [13] and 14.3 µM/g in the assay filed under Mus musculus [15]. Besides, in the assay listed under Mus musculus [14], the Specific activity is listed as 0.41 uM min-1 (mg of protein)-1. Further, the Ratio in assay [5] turned out to be 1.06; in assay [6], 1.42; in the assay listed under Mus musculus [9] it was 1.4; in assay [12], 1. In assay [11], this compound had a Specific activity (uM min-1 (mg of protein)-1) of 1.25.

As for `C[C@@]12CC[C@@H]3OCC[C@@H]3C1CC[C@@]13CC(CCC12)[C@@](O)(CO)C3` (some centres not stated), in the assay filed under Mus musculus [16], the Specific activity was 0.54 uM min-1 (mg of protein)-1. The SH level in the assay listed under Mus musculus [3] turned out to be 7.4 µmol/g; in [4], 14.5 µM/g. The Ratio in assay [5] amounted to 1.25; in assay [6], 1.44; in the assay filed under Mus musculus [9], 1.2; in assay [12], 1.4. This compound also showed a Specific activity (uM min-1 (mg of protein)-1) in assay [11] of 1.48.

As for `C[C@@]12CCc3occc3C1CC[C@]13CC(O)C(CCC12)C3` (some centres not stated), the Ratio is 0.8 in assay [1]; 1.2 in assay [2]; 1.5 in [5]; 1.7 in [6]; 2.2 in the assay filed under Mus musculus [9]; 4.2 in assay [12]. Besides, the SH level was 11.9 µmol/g in the assay listed under Mus musculus [3] and 12.8 µM/g in assay [17]. Besides, the figures for the Specific activity (uM min-1 (mg of protein)-1) in [7], in assay [10] and in assay [11] were 0.91, 0.2 and 2.54, respectively. Moreover, the Specific activity in the assay filed under Mus musculus [8] is 1.52 uM min-1 (mg of protein)-1.

With `CC1(O)C[C@@]23CCC4c5ccoc5CC[C@@]4(C)C2CCC1C3` (some centres not stated), the Ratio came to 1 in assay [1]; 1 in assay [2]; 1.4 in assay [5]; 2.1 in [6]; 1.6 in the assay filed under Mus musculus [9]; 3.6 in [12]. The SH level in the assay filed under Mus musculus [3] amounted to 8.6 µmol/g; in assay [17] it was 16.3 µM/g. The Specific activity (uM min-1 (mg of protein)-1) in assay [7] amounted to 0.76; in [10], 0.27; in assay [11], 2.26. Besides, the Specific activity in the assay filed under Mus musculus [8] is on record as 1.3 uM min-1 (mg of protein)-1.
